Assay results taken from article PMC2760637 (Journal of molecular recognition : JMR, 2009).
Each block holds one molecule with its values, some of them ahead of it. *1 amine or outer side, *2 acyl side, *3 side chain or, on linkers, in order; H or OH if unused. Bridges are numbered along the chain shown (N, C = ends). [ ]: non-standard residue; d: D form. Tyr(OMe) = O-methyl-tyrosine, COc1ccc(C[C@H](N[*:1])C(=O)[*:2])cc1

Tests used:
[1] = tested on: classical pathway of complement activation; experiment: Complement inhibition assay; type: biochemical
Procedure, shortened: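 Classical-pathway activation was triggered by antigen–antibody complexes formed on the ELISA plate: an albumin-coated plate bound by a polyclonal anti-ovalbumin antibody. C3b deposited in the presence of the test peptide was detected by ELISA. Percent inhibition was plotted against peptide concentration and fitted to a logistic dose-response function to derive IC50.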

[2] = target: complement C3 (Homo sapiens) (UniProt P01024); experiment: ITC; conditions: cited from earlier work
[3] = target: complement C3 (Homo sapiens), P01024; experiment: ITC; conditions: Y4 is O-methyl-Tyr, N-acetyl, C-amide, disulfide C2-C12

Molecule: Ac-ICV(1MeW)QisoDWGAHRCT [4(1MeW)6(isoD)]
- inhibitory activity (in words) ([1]; listed as 4(1MeW)6isoD): lacked inhibitory activity
- inhibitory activity (in words) ([1]; listed as 6isoD): complete loss of activity

Molecule: compstatin 4(5MeW)
- Kd [2]: 120 nM

- Kd [3]: 115 nM
B1: compstatin 4MeY (peptide)
chain: Ac-ICV[Tyr(OMe)]QDWGAHRCT-NH2
modifications: disulfide 2-12
SMILES: CC[C@H](C)[C@H](NC(C)=O)C(=O)N[C@H]1CSSC[C@@H](C(=O)N[C@H](C(N)=O)[C@@H](C)O)NC(=O)[C@H](CCCNC(=N)N)NC(=O)[C@H](Cc2c[nH]cn2)NC(=O)[C@H](C)NC(=O)CNC(=O)[C@H](Cc2c[nH]c3ccccc23)NC(=O)[C@H](CC(=O)O)NC(=O)[C@H](CCC(N)=O)NC(=O)[C@H](Cc2ccc(OC)cc2)NC(=O)[C@H](C(C)C)NC1=O
